We go through 62 compounds from PubChem BioAssay AID561 (The Scripps Research Institute Molecular Screening Center, 2006).

The structures appear in SMILES notation. Screen size: about 65,000 compounds; about 280 (0.43%) were called active. Many of the other results were omitted from the sample, so actives are more common in it than they were. Unmarked numbers belong to inactive results.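 Rule for the calls: active = inhibition above the mean of all tested compounds plus 3 SD (cut at about 52% in these data); inactive = the rest.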

The target of this assay is Nuclear receptor ROR-alpha (Homo sapiens) (UniProt P35398). The assay can be described thus: suppression of basal RORA-driven reporter transcription – cell-based, luminescence, primary screen (AID 561).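 Note: 0% = RORA-transfected cells with DMSO and 100% = mock-transfected cells lacking RORA.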 To be noted: CHO-K1 Gal4-RORA LBD luciferase reporter, at 10 µM, hits give high values. Put shortly: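 Material: transiently transfected CHO-K1 cells, Gal4-DBD/human RORA-LBD fusion plus 5xGal4-luciferase reporter; doses: single concentration per compound, 10 µM final; incubation: 20 h at 37 °C; detection: luminescence from basal luciferase reporter expression; read-out: % inhibition of basal luciferase versus +RORA/-RORA DMSO controls; replication: tested once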
Chain of Nuclear receptor ROR-alpha (Homo sapiens) (P35398 whole entry, looked up, the tested form may be a part): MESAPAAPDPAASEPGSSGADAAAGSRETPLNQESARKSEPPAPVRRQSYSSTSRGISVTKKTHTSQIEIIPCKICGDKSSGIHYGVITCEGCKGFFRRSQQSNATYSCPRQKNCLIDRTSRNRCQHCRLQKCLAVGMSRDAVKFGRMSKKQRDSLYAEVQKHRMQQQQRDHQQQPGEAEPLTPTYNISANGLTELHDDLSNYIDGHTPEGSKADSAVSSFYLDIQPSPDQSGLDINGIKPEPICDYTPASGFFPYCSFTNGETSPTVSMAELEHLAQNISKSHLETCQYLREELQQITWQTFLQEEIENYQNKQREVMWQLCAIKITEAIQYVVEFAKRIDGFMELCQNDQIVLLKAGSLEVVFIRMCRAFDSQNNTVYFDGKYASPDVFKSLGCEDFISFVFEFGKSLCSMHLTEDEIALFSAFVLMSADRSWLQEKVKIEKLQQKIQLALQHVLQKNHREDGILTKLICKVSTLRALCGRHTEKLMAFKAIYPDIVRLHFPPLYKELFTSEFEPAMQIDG
A general note: Reporter assays use an easily measured gene product as a stand-in for the process of interest.
A word on the inhibition: it is the relative decrease from the control value, in per cent. For `COc1cc(C2C(C(=O)Nc3ccccc3OC)=C(C)Nc3ncnn32)ccc1O` (configuration not stated), the inhibition is -9.5%.
In the case of `Cc1nc2nc(COc3ccccc3)[nH]n2c(=O)c1C`, the inhibition is -0.2%.
As for `Cc1ccc(Cn2nnc3c(=O)n(CC(=O)N4CCCCC4)cnc32)cc1`, the inhibition is 19.7%.
On to `O=C(O)C1OC(C(=O)O)C2C1C(F)(F)C2(F)F` (configuration not stated), for which the inhibition is 1.7%.
For `CCCN(CCC)CCNC(=O)c1cc2c(C)nc3ccccc3c2o1`, the inhibition was -1.5%.
On to `Cn1c(=O)c2c(nc(N3CCCCCC3)n2CC(O)COc2ccc(Cl)cc2)n(C)c1=O` (configuration not stated), for which the inhibition was -1%.
`CC(C)OC(=O)C(C#N)c1nc2ccccc2nc1N1CCN(Cc2ccccc2)CC1` (configuration not stated): the inhibition is -19.7%.
In the case of `Cc1ccc(CNC(=O)C2CCCN(S(C)(=O)=O)C2)cc1` (configuration not stated), the inhibition was -3.7%.
On to `CC(=O)c1ccc(NC(=O)N[C@@H](Cc2ccccc2)C(=O)O)cc1`, for which the inhibition was 16.7%.
The same measure for `Cc1ccc2nc(NC(=O)C3CCN(S(=O)(=O)c4ccc5c(c4)oc(=O)n5C)CC3)sc2c1`: -2.8%; for `CC(C)(C)c1ccc(C(=O)CSc2ncn[nH]2)cc1`: -54.2%; for `Cc1cccc(OCc2nnc(SCc3nc4cc(C(F)(F)F)ccc4c(=O)[nH]3)o2)c1`: 16.5%.
The same measure for `COc1ccc(-n2ncc3c(N4CCCc5ccccc54)ncnc32)cc1`: -50.2%; for `c1ccc(-n2ncc3c2ncn2c(CSc4nc5ccccc5s4)nnc32)cc1`: 25%; for `O=C(CSc1nc2ccccc2[nH]1)c1cccs1`: -56.5%.
For `COc1ccc(C)c2sc(=NC(=O)c3ccc(C#N)cc3)n(C)c12`, the inhibition is -84.6%.
`O=C(O)CCC(=O)NCc1ccc2[nH]c3c(c2c1)CCCC3`: the inhibition was 11.8%.
The value for `O=C(C1CCN(c2nnc(-n3cccc3)s2)CC1)N1CCc2ccccc2C1` was 8.1%; that for `O=c1c2cc3c(=O)n(CC4CCCO4)c(=O)c3cc2c(=O)n1CC1CCCO1` (configuration not stated) was 5.9%.
For the compound `Cc1cc(C)nc(NC(=O)Nc2ccccc2C(F)(F)F)n1`, the inhibition was -29%.
Consider `Cc1ccc(NC(=O)c2nc[nH]c2C(=O)N2CCCCC2)c(C(=O)c2ccccc2)c1`, for which the inhibition was 24.7%.
The same measure for `COCCCNC(=O)Cn1cc(C(=O)C2CC2)c2ccccc21`: -7.6%.
Consider `O=C(Nc1ccc(Cl)cn1)c1cnn2cccnc12`, for which the inhibition was -62%.
The same measure for `O=C(CC1OC(=O)c2ccccc21)NC1CCCCC1` (configuration not stated): 7.6%; for `c1c2c(cc3sc(N4CCCCC4)nc13)OCCO2`: 75.4% (active).
Consider `c1coc(CNc2ncnc3ccccc23)c1`, for which the inhibition was 66.3% (active).
Regarding `Cc1ccc(-n2ncc3c2ncn2nc(-c4ccco4)nc32)c(C)c1`, the inhibition is -10.8%.
In the case of `COCCCN(C(=O)Cn1ncc2c(=O)oc3ccc(C)cc3c21)C(C)c1ccncc1` (configuration not stated), the inhibition is -5.6%.
With `Oc1ccc(Cl)cc1/C=N/c1nc2ccccc2[nH]1`, the inhibition is -51.7%.
Turning to `CN(c1ccc(C(=O)NCCC2=CCCCC2)cc1)S(C)(=O)=O`, the inhibition was -63%.
The value for `COC(=O)c1sc(NC(=O)c2csc3c2CCCC3)nc1C` was -33.7%.
The same measure for `CCCOC(=O)c1[nH]c2c(c1C)C(=O)CC(c1cc(OC)c(OC)c(OC)c1)C2` (configuration not stated): 61.1% (active); for `COc1ccc(-c2cc(C(F)(F)F)nc(S(C)(=O)=O)n2)cc1OC`: 60.9% (active); for `CCOC(=O)c1ccc(NC(=O)Cn2nnc(-c3ccc(C)cc3)n2)cc1`: -41.7%.
Take `CCN(CC)S(=O)(=O)c1cc(C(=O)Nc2ccccn2)ccc1C`: the inhibition was -59.6%.
The value for `O=C(Nc1cccnc1)c1noc2c1CCCCC2` was 19.3%; that for `COc1ccccc1-c1cc(C(=O)N2CCCCC2)no1` was -56.5%.
In the case of `COC(=O)C(C)C1Sc2ccccc2NC1=O` (configuration not stated), the inhibition is 13.2%.
Consider `Cc1cc2nc(-c3ccc(NC(=O)c4cccnc4)cc3)oc2cc1C`, for which the inhibition was -71.6%.
`CCOC(=O)C1=C(C)NC(C)=C(C(=O)OCC)C1C1=COCCO1`: the inhibition is 7.2%.
`Cc1ccc(Cc2nc(-c3cccc(C)c3)no2)cc1`: the inhibition is -51.5%.
For the compound `O=C(Nc1nc(-c2ccncc2)cs1)C1COc2ccccc2O1` (configuration not stated), the inhibition was -15.8%.
For `COc1ccccc1NC(=O)c1ccc(C)s1`, the inhibition is -48.9%.
On to `CCC(=O)NC(=Nc1nc2ccccc2s1)NC(=O)CC`, for which the inhibition was -48.7%.
The value for `Cc1ccc(Cn2ccc(NC(=O)C3C4CCC(C4)C3C(=O)O)n2)cc1` (configuration not stated) was -14.2%; that for `CCOC(=O)N1CCN(C(=O)C2CCN(c3ncnc4c3sc3cccc(F)c34)CC2)CC1` was 75.2% (active).
In the case of `CCS(=O)(=O)N1CCCC(C(=O)NCCCN(C)Cc2ccccc2)C1` (configuration not stated), the inhibition was -3.1%.
The same measure for `Cn1c(SCC(=O)Nc2cccc(O)c2)nnc1-c1ccc(S(=O)(=O)N2CCOCC2)cc1`: -31.5%; for `COc1cc(C(=O)Nc2oc(-c3ccccc3)c(-c3ccccc3)c2C#N)cc(OC)c1OC`: -14.1%.
For `O=C(C1CCC1)N1CCc2cc(S(=O)(=O)NCc3cccnc3)ccc21`, the inhibition was -16.5%.
In the case of `Clc1ccc(C2CC(c3cccs3)n3ncnc3N2)cc1Cl` (configuration not stated), the inhibition is -4.7%.
`COCCCNC(=O)C1CC(=O)N(c2ccc(C)cc2)C1` (configuration not stated): the inhibition was -6.1%.
Regarding `OC(COc1ccc2ccccc2c1)CN1CCOCC1` (configuration not stated), the inhibition was -16.8%.
For `CC1CN(C(=O)CN2C(=O)NC(C)(c3ccccc3)C2=O)CC(C)O1` (configuration not stated), the inhibition is 11.6%.
For `CCS(=O)(=O)n1nc(-c2ccc(OC)cc2)nc1SC`, the inhibition was -52.4%.
The same measure for `O=c1cc(-c2ccccc2)nc(N2CCCCC2)[nH]1`: -0.2%; for `CNC(=O)CSc1nnnn1-c1ccc(C)cc1C`: 14%.
As to `O=C1c2oc3ccccc3c(=O)c2C(c2cccc(O)c2)N1c1ccccn1` (configuration not stated), the inhibition is -9.5%.
With `CN(C)c1cc(N)c2ccccc2n1` (tested in a mixture with another compound), the inhibition was -3.2%.
Consider `O=C(NCc1ccccn1)c1c(O)c2c([nH]c1=O)CCCC2`, for which the inhibition was 9.5%.
For the compound `O=c1c2ccccc2oc2nc(C3CCCCC3)n(Cc3ccco3)c(=O)c12`, the inhibition is 2.7%.
For the compound `COc1cccc(N2CCN(C(=O)C3CCCN(S(=O)(=O)c4cnc[nH]4)C3)CC2)c1` (configuration not stated), the inhibition is 4.9%.
